Among the data in BindingDB's records for doi:10.1016/j.bmcl.2009.08.036 (Glaxosmithkline, 2009) are EC50 values, retold here.

The assay has as its target T1, Oxysterols receptor LXR-beta (Homo sapiens, UniProt P55055).
T1 sequence (P55055 whole entry): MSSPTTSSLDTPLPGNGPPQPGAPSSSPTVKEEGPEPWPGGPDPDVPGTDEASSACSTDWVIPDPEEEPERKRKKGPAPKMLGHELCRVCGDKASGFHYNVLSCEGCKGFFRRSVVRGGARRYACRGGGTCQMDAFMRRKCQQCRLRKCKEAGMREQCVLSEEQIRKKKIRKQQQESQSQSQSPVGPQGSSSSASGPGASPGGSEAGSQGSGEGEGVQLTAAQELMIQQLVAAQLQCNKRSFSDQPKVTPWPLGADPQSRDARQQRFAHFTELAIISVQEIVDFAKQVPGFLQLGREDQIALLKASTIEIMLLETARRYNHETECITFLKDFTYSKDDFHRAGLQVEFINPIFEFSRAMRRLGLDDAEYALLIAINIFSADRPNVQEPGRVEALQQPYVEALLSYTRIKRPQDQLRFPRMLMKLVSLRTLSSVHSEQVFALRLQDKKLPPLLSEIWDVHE
Briefly: Agonist activity at human LXRbeta assessed as association of SRC1 to LXRbeta ligand binding domain by FRET based cell-free ligand sensing assay. An outline of the steps:
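Cell-free FRET ligand-sensing assay measuring ligand-dependent recruitment of a 24-amino-acid steroid receptor coactivator 1 (SRC1) fragment to the LXR ligand-binding domain. Percent efficacy is expressed against the maximal agonist response of the reference agonist. Values are means of at least two experiments, standard deviation ≤10%.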

Broadly, the EC50 is the midpoint of the concentration-response curve. Consider `O=C(O)C1CCCc2c(OCCCN(Cc3cccc(C(F)(F)F)c3Cl)CC(c3ccccc3)c3ccccc3)cccc21` (racemic) [(+/-)-5-(3-((2-chloro-3-(trifluoromethyl)benzyl)(2,2-diphenylethyl)amino)propoxy)-1,2,3,4-tetrahydronaphthalene-1-carboxylic acid], for which the concentration for a half-maximal effect (EC50) came out at 0.026 µM.
